Screening data from PubChem BioAssay.
Dynein cargo inh: blocks dynein driven cargo transport along microtubules; z-score, hits read low; 3617.4 mouse cells, GR-EGFP nuclear translocation imaging; test concentration mostly 20 µM; stimulated with dexamethasone, 1 µM; hits give low values; hit rate 0.47% among 220,000; AID 1381;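 active = plate z-score of nuclear minus cytoplasmic receptor signal below a set negative limit, without overly bright fluorescence or cell loss, cut at about -3.5 in these data, passing the limit was not always enough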;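 also: z-score of nuclear minus cytoplasmic ring GR-EGFP intensity difference per well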
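Buffer or medium – tet-free medium with charcoal-stripped serum · Signal – automated 10x imaging of fixed Hoechst-stained cells · Also added – dexamethasone agonist, 1.0 µM final, for 30 min · Incubation – induction 48 h, compound 1 h, agonist 30 min · Read-out – GR-EGFP nuclear translocation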
pCIP destab: p/CIP protein destabilization; Q05BA5; hit rate 0.01% among 290,000; F442A p/CIP-EGFP cells, EGFP fluorescence, 16 h; AID 1984; decrease of EGFP signal, % at 10 µM;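 active = EGFP signal decrease of at least 30% at 10 µM or well 3 SD below plate mean, unless failing retest; inactive = the rest, including hits failing retest or dose response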
p47phox inh: inhibitors of human p47phox binding; p47phox/p22phox peptide binding, fluorescence polarization, 2 h; inhibition, % at 24.7 µM; hit rate 0.53% among 220,000;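 active = inhibition above about 30%, limit read from the data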
Target sequence (P14598 whole entry, looked up): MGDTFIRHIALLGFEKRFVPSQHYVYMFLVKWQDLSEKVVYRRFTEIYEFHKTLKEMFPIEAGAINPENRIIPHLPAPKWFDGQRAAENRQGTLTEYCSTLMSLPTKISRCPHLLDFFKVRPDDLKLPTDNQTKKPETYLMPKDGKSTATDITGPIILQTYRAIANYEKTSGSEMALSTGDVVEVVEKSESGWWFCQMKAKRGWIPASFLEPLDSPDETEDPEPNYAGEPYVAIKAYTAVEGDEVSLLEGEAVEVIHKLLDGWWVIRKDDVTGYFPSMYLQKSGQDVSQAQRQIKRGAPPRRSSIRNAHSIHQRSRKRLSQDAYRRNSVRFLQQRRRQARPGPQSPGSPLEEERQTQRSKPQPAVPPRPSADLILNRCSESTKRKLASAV
RAM inhibit: inhibitors of the yeast RAM network; S. cerevisiae dse1pr::URA3 reporter, 5-FOA growth OD615, 2 d; analog-sensitive cbk1-as2 kinase mutant strain; inhibition, % at 50 µM; hit rate 1.8% among 190,000;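 active = inhibition above a set limit, 3 SD over mean compound inhibition, cut at about 8.4% in these data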;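 also: inhibition rescues growth on 5-FOA so higher OD means more RAM inhibition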
Of the large screens only hits and unclear results are named; the others gave an inactive call; ! = not active in a repeat. An excerpt weighted towards active compounds, which were near 1.9% of everything screened.

Cn1nc(C(F)(F)F)c(/C=N/OC(=O)c2ccccc2)c1Sc1ccc(Cl)cc1	RAM inhibit 10
CCN(c1ccc(OC)cc1)S(=O)(=O)c1ccc2c(c1)CC(C)N2C(=O)C1CC1 (stereo not drawn)	none (no result: Dynein cargo inh, p47phox inh, RAM inhibit)
Cc1ccccc1C(=O)N=c1sccn1C	p47phox inh 110
O=C(Nc1ccc(N2CCCCC2)cc1)c1ccc([N+](=O)[O-])o1	none (no result: Dynein cargo inh, p47phox inh, RAM inhibit)
COc1ccc(CN(C(=O)CSc2nnc(-c3ccccc3C)o2)c2ccc(F)cc2)cc1	RAM inhibit 11
CCN(CC(=O)NC1CCS(=O)(=O)C1)S(=O)(=O)c1cccc(C(C)=O)c1 (stereo not drawn)	p47phox inh 43
S=C(Nc1ccc(Cl)cc1)c1nc2ccccc2s1	RAM inhibit 8.4
COCCCn1c(SCC(=O)N2CCc3ccccc32)nnc1-c1ccco1	RAM inhibit 8.6
CC1=Nc2cccc3cccc(c23)N1	p47phox inh 158
Cc1ccccc1OCCC(=O)OCC(=O)N(C)c1c(N)n(Cc2ccccc2)c(=O)[nH]c1=O	none (no result: Dynein cargo inh, p47phox inh, RAM inhibit)
O=C(CCc1nnc(CCCCc2ccccc2)o1)NCc1cc(F)ccc1F	RAM inhibit 11
O=C(OCC(=O)N1CCCCCC1)c1ccc(S(=O)(=O)N2CCOCC2)cc1	none
CN(C)S(=O)(=O)c1cccc(NC(=S)NN=C(Cc2ccccc2)Cc2ccccc2)c1	RAM inhibit 10
C=CCN(c1cccc(C(F)(F)F)c1)S(=O)(=O)c1cccc(C(=O)OCC(=O)NC(N)=O)c1	RAM inhibit 9.1
COc1ccc(C2CC(c3ccccc3OC(C)=O)=NN2C(=O)/C=C/c2ccccc2)cc1OC (stereo not drawn)	RAM inhibit 8.5
CCOc1ccc(Cc2c(Cl)nc(SC)nc2N(C)C)cc1	none
CN(C)S(=O)(=O)c1ccc(Cl)c(NC(=O)COc2ccccc2[N+](=O)[O-])c1	none
CC(=O)c1c(C)oc2ccc(N(C(=O)C3CCCCC3)S(=O)(=O)c3cc([N+](=O)[O-])ccc3C)cc12	RAM inhibit 9.7
CCN(CC(=O)Nc1ccc(C)c(F)c1)CC(=O)NC(C)(C)C	none (no result: p47phox inh)
CCCC(=O)N1CCN(c2ccc(NC(=O)c3ccc(Br)o3)cc2)CC1	none
CCc1ccc(N(C(=O)c2snc(C(N)=O)c2N)C(C(=O)NC2CCCC2)c2ccco2)cc1 (stereo not drawn)	none (no result: Dynein cargo inh, p47phox inh, RAM inhibit)
CCOc1cc(S(=O)(=O)NCCc2cccc(C)c2)c(OCC)cc1-n1cnnn1	RAM inhibit 8.8
CC(C)CC(=O)Nc1ccc2ccccc2c1	p47phox inh 91!
COC(=O)c1ccc(C(=O)OC)c(NC(=O)COC(=O)c2ccc(OC)c(OC)c2OC)c1	RAM inhibit 11
CC1CCC2C(=O)N(c3ccc(C(=O)NCc4ccccc4)cc3)C(=O)C2C1 (stereo not drawn)	none
Nc1ccc(Br)c2c1C(=O)c1ccccc1C2=O	p47phox inh 36.8
O=C(CCCCCN1C(=O)c2ccccc2C1=O)Oc1ccc2c3c(c(=O)oc2c1)CCC3	RAM inhibit 11.2
CC(C)(C)[C@H]1C=C(C(=O)Nc2ccccc2)O[C@@H](OCc2ccc(CO)cc2)C1	RAM inhibit 10 (no result: p47phox inh)
COc1ccccc1Nc1nccc(N(C)C)c1C#N	none
Cn1nc(C(F)(F)F)c(/C=N/OC(=O)c2ccccc2)c1Cl	none
CCCCn1c(N)c(S(=O)(=O)c2ccc(C)cc2)c2nc3ccccc3nc21	RAM inhibit 9.5
COc1ccc(C=O)cc1COc1ccccc1F	none
COc1ccc(-n2c(COc3ccc(C)cc3)nnc2SCc2ccc(C#N)cc2)cc1	RAM inhibit 9.6
O=C(Nc1cccc(F)c1)/C(=C/c1ccco1)NC(=O)c1ccco1	none (no result: Dynein cargo inh, p47phox inh, RAM inhibit)
Cc1ccc(C(=O)NNC(=O)c2ccc3ncccc3c2)cc1	p47phox inh 33
COc1ccc(C(=O)Nc2cccc(-c3cc4ccccc4oc3=O)c2)cc1[N+](=O)[O-]	p47phox inh 31.7
CC(Oc1ccc(Cl)cc1Cl)c1nc(-c2ccc(NC(=O)c3ccccn3)cc2)no1 (stereo not drawn)	RAM inhibit 11.0
COC(=O)c1cn(CC(=O)N2CCCCCC2)c2ccccc12	none
CCOC(=O)c1cc(S(=O)(=O)N2CCN(C3CCCCC3)CC2)cn1C	none (no result: Dynein cargo inh, p47phox inh, RAM inhibit)
Cc1noc(/C=C/c2ccc(-c3ccccc3Cl)o2)c1[N+](=O)[O-]	RAM inhibit 8.9
CCOC(=O)c1nnc(-c2ccccc2)nc1NCc1ccc(Cl)cc1	RAM inhibit 10.2
O=[N+]([O-])c1ccc(/C=C/C2=NN(c3ccccc3)C(c3ccco3)C2)cc1 (stereo not drawn)	p47phox inh 34
COc1ccc(C)cc1S(=O)(=O)N1CCCC(C(=O)N2CCOCC2)C1 (stereo not drawn)	none (no result: Dynein cargo inh, p47phox inh, RAM inhibit)
COc1ccc(C(C(=O)NC2CCCCC2)N(C(=O)CCl)c2ccc(OC)cc2)cc1 (stereo not drawn)	none
CCOC(=O)c1c(NC(=O)CSc2nnnn2C)sc(C)c1C	none
CN(C)c1ccc(N=Nc2ccccc2C(=O)OCC(=O)NC2CCCC2)cc1	none
CCC1CCc2c(c3ccccc3[nH]c2=O)O1 (stereo not drawn)	none
